In ChEMBL document CHEMBL3580554, “Design, synthesis, and anticonvulsant activity of new hybrid compounds derived from 2-(2,5-dioxopyrrolidin-1-yl)propanamides and 2-(2,5-dioxopyrrolidin-1-yl)butanamides” (J Med Chem, 2015):

Columns and labels:
Mus musculus [1] = experiment: Anticonvulsant activity in Swiss mouse assessed as protection against seizures at 300 mg/kg, ip dosed 0.5 hrs before initiation of maximal electroconvulsions by maximal electroshock test; format: functional
In short: (§1)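 Mice were dosed i.p. at a fixed 300 or 100 mg/kg (6 Hz: 100 mg/kg only). Protection was then scored against MES, sc PTZ or 6 Hz seizures at pretreatment times of 0.25, 0.5, 1 and 2 h. Groups were four mice, scored as number protected / number tested. This also gives the time course and time of peak effect.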

Mus musculus [2] = experiment: Anticonvulsant activity in Swiss mouse assessed as protection against seizures at 300 mg/kg, ip dosed 1 hr before initiation of maximal electroconvulsions by maximal electroshock test; format: functional; in short: as §1
Mus musculus [3] = experiment: Anticonvulsant activity in Swiss mouse assessed as protection against seizures at 300 mg/kg, ip dosed 2 hrs before initiation of maximal electroconvulsions by maximal electroshock test; format: functional; in short: as §1
Mus musculus [4] = experiment: Anticonvulsant activity in Swiss mouse assessed as protection against seizures at 100 mg/kg, ip dosed 0.25 hrs before initiation of maximal electroconvulsions by maximal electroshock test; format: functional; in short: as §1
Mus musculus [5] = experiment: Anticonvulsant activity in Swiss mouse assessed as protection against seizures at 100 mg/kg, ip dosed 0.5 hrs before initiation of maximal electroconvulsions by maximal electroshock test; format: functional; in short: as §1
Mus musculus [6] = experiment: Anticonvulsant activity in Swiss mouse assessed as protection against seizures at 100 mg/kg, ip dosed 1 hr before initiation of maximal electroconvulsions by maximal electroshock test; format: functional; in short: as §1
Mus musculus [7] = experiment: Anticonvulsant activity in Swiss mouse assessed as protection against seizures at 300 mg/kg, ip dosed 0.25 hrs before pentylenetetrazole challenge by subcutaneous pentylenetetrazole seizure test; format: functional; in short: as §1
Mus musculus [8] = experiment: Anticonvulsant activity in Swiss mouse assessed as protection against seizures at 300 mg/kg, ip dosed 2 hrs before pentylenetetrazole challenge by subcutaneous pentylenetetrazole seizure test; format: functional; in short: as §1
Mus musculus [9] = experiment: Anticonvulsant activity in Swiss mouse model of 6 Hz psychomotor seizure mode assessed as protection against seizures at 100 mg/kg, ip dosed 0.25 hrs before 6 Hz electrical stimulation by 6 Hz test; format: functional; in short: as §1
Mus musculus [10] = experiment: Anticonvulsant activity in Swiss mouse model of 6 Hz psychomotor seizure mode assessed as protection against seizures at 100 mg/kg, ip dosed 0.5 hrs before 6 Hz electrical stimulation by 6 Hz test; format: functional; in short: as §1
Mus musculus [11] = experiment: Anticonvulsant activity in Swiss mouse model of 6 Hz psychomotor seizure mode assessed as protection against seizures at 100 mg/kg, ip dosed 2 hrs before 6 Hz electrical stimulation by 6 Hz test; format: functional; in short: as §1
Rattus norvegicus [12] = species on record: Rattus norvegicus; experiment: Inhibition of [3H]BTX binding to sodium channel site 2 in rat cerebral cortex synaptosomes at 100 uM incubated for 60 mins by scintillation counting based radioligand displacement assay; format: subcellular
In short: (§2)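 Synaptoneurosomal preparations from rat cerebral cortex were used. The read-out was inhibition of specific [3H]BTX binding to the voltage-sensitive sodium channel (site 2), expressed as % inhibition of control specific binding. Compounds were tested at 1, 10, 100 and 500 μM. Inhibition above 50% was taken as significant.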

Mus musculus [13] = species on record: Mus musculus; experiment: Protective index, ratio of neurotoxic TD50 in Swiss mouse by Chimney test to anticonvulsant ED50 in Swiss mouse measured at 0.5 hrs of time to peak effect by maximal electroshock test
In short: (§3)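 Protective index was calculated as TD50 (chimney test, mouse, i.p.) divided by ED50 from the matching MES, sc PTZ or 6 Hz test, both taken at the time of peak effect.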

Mus musculus [14] = experiment: Anticonvulsant activity in ip dosed Swiss mouse assessed as protection against seizures measured at 0.5 hrs of time to peak effect by maximal electroshock test; format: functional
In short: (§4)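 Median effective doses (ED50, mg/kg) were determined i.p. in mice at the time of peak effect in the MES, sc PTZ or 6 Hz tests. Only compounds giving at least 50% protection at 100 mg/kg in that test were taken forward.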

Mus musculus [15] = experiment: Anticonvulsant activity in ip dosed Swiss mouse assessed as protection against seizures measured at 0.5 hrs of time to peak effect by subcutaneous pentylenetetrazole seizure test; format: functional; in short: as §4
[16] = Toxicity in ip dosed Swiss mouse assessed as induction of motor performance impairment measured within 60 seconds measured at 0.5 hrs of time to peak effect by Chimney test; format: organism-based; settings: in vivo
In short: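 Neurotoxicity was measured i.p. in mice by the chimney test for motor impairment. It was given as the median neurotoxic dose (TD50, mg/kg) at the time of peak effect.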

Mus musculus [17] = experiment: Anticonvulsant activity in ip dosed Swiss mouse assessed as protection against seizures measured at 1 hr of time to peak effect by 6 Hz test by 6 Hz psychomotor seizure test; format: functional
[18] = Toxicity in ip dosed Swiss mouse assessed as induction of motor performance impairment measured within 60 seconds measured at 1 hr of time to peak effect by Chimney test; format: organism-based; settings: in vivo
In short: (§5)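 Neurotoxicity (TD50) estimated in mice i.p. by chimney test for motor coordination impairment; protective index calculated as TD50/ED50 for each seizure model.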

Mus musculus [19] = experiment: Protective index, ratio of neurotoxic TD50 in Swiss mouse by Chimney test to anticonvulsant ED50 in Swiss mouse measured at 1 hr of time to peak effect by subcutaneous pentylenetetrazole seizure test; format: functional; in short: as §3
[20] = Protective index, ratio of neurotoxic TD50 in Swiss mouse by Chimney test to anticonvulsant ED50 in Swiss mouse measured at 1 hr of time to peak effect by 6 Hz test by 6 Hz psychomotor seizure test; format: toxicity; settings: in vivo, read-out: Ratio TD50/ED50; in short: as §5
Rattus norvegicus [21] = species on record: Rattus norvegicus; experiment: Inhibition of [3H]BTX binding to sodium channel site 2 in rat cerebral cortex synaptosomes at 500 uM incubated for 60 mins by scintillation counting based radioligand displacement assay; format: subcellular; in short: as §2
Rattus norvegicus [22] = species on record: Rattus norvegicus; experiment: Inhibition of [125I]omega-conotoxin GVIA binding to N-type calcium channel in rat cerebral cortex synaptosomes at 100 uM incubated for 30 mins by scintillation counting based radioligand displacement assay; format: subcellular
[23] = Ratio of IC50 for test compound to IC50 for doxorubicin against HEK293 cells assessed as reduction in cell viability after 48 hrs by EZ4U label based assay; settings: human, read-out: Ratio IC50
Liver microsome [24] = experiment: Drug metabolism in human liver microsomes assessed as metabolite M1 formation at 50 uM in presence of NADPH regeneration system pre-incubated at 37 degC for 5 min and measured 2 hrs after post NADPH system addition by UPLC and LC-MS/MS method; format: ADME
In short: (§6)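 The compound was incubated 2 h with human liver microsomes. Metabolites were detected by full-scan chromatogram and identified by LC/MS from their [M+H]+ molecular masses.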

Liver microsome [25] = experiment: Drug metabolism in human liver microsomes assessed as metabolite M3 formation at 50 uM in presence of NADPH regeneration system pre-incubated at 37 degC for 5 min and measured 2 hrs after post NADPH system addition by UPLC and LC-MS/MS method; format: ADME; in short: as §6
Liver microsome [26] = experiment: Drug metabolism in human liver microsomes assessed as metabolite M4 formation at 50 uM in presence of NADPH regeneration system pre-incubated at 37 degC for 5 min and measured 2 hrs after post NADPH system addition by UPLC and LC-MS/MS method; format: ADME; in short: as §6
CYP3A4 = CYP3A4 (Homo sapiens, UniProt P08684); experiment: Inhibition of human recombinant CYP3A4 assessed as remaining enzyme activity by measuring conversion of luciferin-PPXE into D-luciferin at 25 uM by luminescence CYP3A4 P450-Glo assay relative to untreated control; format: ADME; settings: recombinant CYP3A4, probe luciferin-PPXE, read-out: Activity
CYP3A4, sequence (P08684 whole entry): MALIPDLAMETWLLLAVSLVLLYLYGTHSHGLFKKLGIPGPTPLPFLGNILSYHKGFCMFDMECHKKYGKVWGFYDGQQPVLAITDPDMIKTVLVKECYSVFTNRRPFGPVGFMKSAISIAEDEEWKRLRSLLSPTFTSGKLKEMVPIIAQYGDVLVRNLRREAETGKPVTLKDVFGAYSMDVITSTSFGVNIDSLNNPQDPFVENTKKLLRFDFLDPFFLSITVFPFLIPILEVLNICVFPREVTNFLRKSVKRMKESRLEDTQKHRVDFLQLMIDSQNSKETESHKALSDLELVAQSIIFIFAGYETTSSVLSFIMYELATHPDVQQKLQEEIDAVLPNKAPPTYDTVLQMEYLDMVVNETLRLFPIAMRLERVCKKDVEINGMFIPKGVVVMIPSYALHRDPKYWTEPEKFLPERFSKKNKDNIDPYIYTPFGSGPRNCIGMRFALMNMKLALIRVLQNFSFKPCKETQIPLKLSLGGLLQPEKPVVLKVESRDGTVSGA

CC(C(=O)N1CCN(c2cccc(C(F)(F)F)c2)CC1)N1C(=O)CCC1=O (racemic)
Activity (Mus musculus [1]): 100%
Activity (Mus musculus [2]): 100%
Activity (Mus musculus [3]): 100%
Activity (Mus musculus [4]): 50%
Activity (Mus musculus [5]): 75%
Activity (Mus musculus [6]): 50%
Activity (Mus musculus [7]): 100%
Activity (Mus musculus [8]): 100%
Activity (Mus musculus [9]): 75%
Activity (Mus musculus [10]): 100%
Activity (Mus musculus [11]): 100%
inhibition (Rattus norvegicus [12]): 37.4%
Ratio TD50/ED50 (Mus musculus [13]): >16.97
ED50 (Mus musculus [14]): 88.4 mg/kg
ED50 (Mus musculus [15]): 59.9 mg/kg
TD50 at 0.5 h [16]: > 1500 mg/kg
ED50 (Mus musculus [17]): 35 mg/kg
TD50 at 1 h [18]: 824 mg/kg
Ratio TD50/ED50 (Mus musculus [19]): 9.28
selectivity ratio at 1 h [20]: 23.5
inhibition (Rattus norvegicus [21]): 62.3%
inhibition (Rattus norvegicus [22]): 13.9%
selectivity ratio at 48 h [23]: 100
Drug metabolism (Liver microsome [24]): metabolite_detected
Drug metabolism (Liver microsome [25]): metabolite_detected
Drug metabolism (Liver microsome [26]): metabolite_detected
activity at 25 µM (CYP3A4): 68.4%
